From PubChem
Many of the other results were omitted from the sample, so hits are more common in it than they were.
T cruzi growth-1: T. cruzi intracellular proliferation inhibitors, primary screen, cell-based, beta-gal Tulahuen parasites, NIH3T3 host, luminescence; T. cruzi beta-gal in NIH3T3, GalScreen luminescence, 90 h; inhibition, % at 8.34 µM; actives 5.9% (n = 77,000); AID 624255, 2012;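 active means mean inhibition above about 93%, with at least 55% of replicates each passing it, limit read from the data, passing the limit was not always enough; inconclusive means only one of those two conditions holds; inactive means neither condition holds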
KDM4C inh: inhibitors of GASC-1 (KDM4C) histone demethylase, primary screen, biochemical, single concentration HTS; AID 720574, 2013; inhibition, % at 12.5 µM; GST-KDM4C 2-372, H3K9me3 peptide, LANCE TR-FRET; actives 0.15% (n = 96,000); Lysine-specific demethylase 4C (Homo sapiens), Q9H3R0;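 active means mean replicate inhibition above about 25%, with at least 55% of replicates also reaching it, limit read from the data, passing the limit was not always enough; inconclusive means only one of those two conditions met; inactive means neither condition met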
Target sequence (Q9H3R0 2-372 limits assumed): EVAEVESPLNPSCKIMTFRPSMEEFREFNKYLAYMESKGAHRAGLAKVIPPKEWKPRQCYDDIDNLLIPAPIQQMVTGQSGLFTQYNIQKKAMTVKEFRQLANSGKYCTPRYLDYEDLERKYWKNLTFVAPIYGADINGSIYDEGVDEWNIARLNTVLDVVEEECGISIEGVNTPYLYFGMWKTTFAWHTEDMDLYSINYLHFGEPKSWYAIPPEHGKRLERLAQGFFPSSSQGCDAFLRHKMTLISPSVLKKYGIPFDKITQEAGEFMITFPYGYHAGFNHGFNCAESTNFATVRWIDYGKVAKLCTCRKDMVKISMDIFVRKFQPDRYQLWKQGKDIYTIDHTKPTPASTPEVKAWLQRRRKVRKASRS
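System: N-terminal GST-fused human GASC-1 (KDM4C) fragment, residues 2-372; amount: enzyme final amount 10 nM; incubation: reaction 30 min RT, detection step 1 h RT; medium: HEPES buffer, pH 7.5, plus ascorbate; technique: LANCE TR-FRET, Eu antibody, ULight-streptavidin, EDTA, ex 340 nm, em 618/671 nm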
IDH1 R132H inh: inhibitors of IDH1 R132H reductase, primary screen, biochemical, plate reader, single point | inhibition, % at 10 µM | actives 0.18% (n = 70,000) | Isocitrate dehydrogenase [NADP] cytoplasmic (Homo sapiens), O75874 | AID 624101, 2012 | diaphorase/resazurin fluorescence, 60 min; in the data active means inhibition above about 34%; inconclusive means no clear call, values can overlap the other calls; inactive means below about 11%;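 further: 0% = DMSO and 100% = no enzyme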
Target sequence (O75874 whole entry R132H): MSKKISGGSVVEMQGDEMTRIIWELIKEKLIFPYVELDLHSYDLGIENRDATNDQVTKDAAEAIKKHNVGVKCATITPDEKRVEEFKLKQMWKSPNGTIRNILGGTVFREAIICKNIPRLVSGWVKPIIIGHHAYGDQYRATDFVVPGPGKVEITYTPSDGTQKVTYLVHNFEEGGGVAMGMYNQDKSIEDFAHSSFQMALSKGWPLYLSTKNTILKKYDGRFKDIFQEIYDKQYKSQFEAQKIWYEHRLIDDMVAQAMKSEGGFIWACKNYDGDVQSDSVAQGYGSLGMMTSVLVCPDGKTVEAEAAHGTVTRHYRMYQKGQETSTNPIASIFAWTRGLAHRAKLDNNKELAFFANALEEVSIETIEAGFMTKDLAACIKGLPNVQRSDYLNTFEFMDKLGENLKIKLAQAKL
T cruzi growth-2: T. cruzi intracellular proliferation inhibitors, confirmation, cell-based, NIH3T3 host, beta-gal parasite, luminescence, cherry-pick. T. cruzi beta-gal in NIH3T3, GalScreen luminescence, 90 h. actives 72% (n = 5,600). inhibition, % at 8.35 µM. shares compounds with T cruzi growth-1;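 active means mean replicate inhibition above about 95% and at least 55% of replicates individually reaching it, limit read from the data; inconclusive means only one of the two criteria is met; inactive means neither criterion is met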
T cruzi growth-3: inhibitors of intracellular T. cruzi replication, confirmation, NIH3T3 host cells, beta-gal parasites, cherry-pick, set 2; T. cruzi beta-gal in NIH3T3, GalScreen luminescence, 90 h; AID 651740, 2012; inhibition, % at 2.09 µM; shares compounds with T cruzi growth-1; actives 21% (n = 5,600);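 active means mean inhibition above about 95%, with at least 55% of replicates also reaching it, limit read from the data; inconclusive means meets just one of the two conditions; inactive means meets neither condition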;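 further: plate controls were neutral control median for no effect and positive control median for full effect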
NIH3T3 tox: cytotoxicity in mouse NIH/3T3 fibroblasts, confirmation, cytotoxicity control for T. cruzi proliferation inhibitor project, cell-based, cherry-pick, single point; shares compounds with T cruzi growth-1; NIH/3T3 viability, CellTiter-Glo ATP luminescence, 90 h; cytotoxicity (signal decrease), % at 8.35 µM; actives 14% (n = 5,600); AID 651742, 2012;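 active means mean signal decrease across replicates above about 35% based on untreated-well scatter, with enough replicates individually passing, limit read from the data; inconclusive means no rule stated though some were filed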;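 further: 0% = median of neutral control wells and 100% = median of positive control wells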
3T3 cytotox 2: NIH/3T3 fibroblast cytotoxicity, confirmation, cytotoxicity control, cell-based, cherry-pick, single point, set 2; shares compounds with T cruzi growth-1; NIH/3T3 viability, CellTiter-Glo ATP luminescence, 90 h; inhibition, % at 24.9 µM; actives 56% (n = 5,600); AID 651744, 2012;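 active means mean loss of cell viability signal at or above a set limit, and enough replicates individually reaching it; inconclusive means meets only the mean limit or only the replicate share; inactive means meets neither condition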;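 further: 0% = median of neutral control wells and 100% = median of positive control wells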
* marks the source's active call; other numbers are inactive results; ? = inconclusive; nt = no result given.

SMILES	T cruzi growth-1	KDM4C inh	IDH1 R132H inh	T cruzi growth-2	T cruzi growth-3	NIH3T3 tox	3T3 cytotox 2
C[C@H](CO)N1C[C@H](C)[C@@H](CN(C)C(=O)Nc2ccc(F)cc2)Oc2c(NC(=O)Nc3cccc4ccccc34)cccc2C1=O	92.5	0.5	-1.1	nt	nt	nt	nt
C[C@H]1CN([C@@H](C)CO)S(=O)(=O)c2ccc(-c3ccncc3)cc2O[C@@H]1CN(C)Cc1ccncc1	100.0*	0.1	nt	96.2*	97.2*	30.4	64.9*
COc1ccccc1C#Cc1ccc([C@@H]2[C@@H](CO)N3CCCCN(C(=O)C4CCCC4)C[C@H]23)cc1	111.9*	nt	nt	103.3*	89.5	30.0	106.0*
N#CCc1ccc(NC(=O)Cc2ccccc2[N+](=O)[O-])cc1	nt	nt	0.3	nt	nt	nt	nt
CN1C(=O)c2cc(NS(=O)(=O)c3ccc(F)cc3)ccc2OC[C@@H]2O[C@@H](CC(=O)O)CC[C@@H]21	59.9	2.7	nt	nt	nt	nt	nt
COc1ccccc1-c1ccc2c(c1)O[C@@H](CN(C)S(=O)(=O)c1ccc(F)cc1)[C@H](C)CN([C@@H](C)CO)S2(=O)=O	108.0*	-1.4	-0.1	108.9*	78.8	27.2	?
COC(=O)CCCCCCC(=O)N/N=C/c1cc(Br)c(O)c(Br)c1	nt	nt	0.6	nt	nt	nt	nt
C[C@@H]1CN([C@@H](C)CO)C(=O)CCCn2cc(nn2)CO[C@@H]1CN(C)C(=O)c1ccc(N2CCN(C)CC2)cc1	9.3	0.4	0.9	nt	nt	nt	nt
CS(=O)(=O)N1[C@@H](C#N)[C@@H](c2ccc(C#CC3CC3)cc2)[C@@H]1CO	103.1*	-1.6	nt	107.4*	?	-21.5	16.1
COc1cccc(-c2ccc3c(c2)[C@@H]2[C@@H](CCN2C(=O)C2CCC2)[C@@H](CO)N3)c1	19.2	-0.9	nt	nt	nt	nt	nt
COCC(=O)Nc1ccc2c(c1)[C@H]1C[C@H](CC(=O)NCc3ccc(-c4ccccc4)cc3)O[C@@H](CO)[C@H]1O2	47.2	-1.0	-0.8	nt	nt	nt	nt
OC[C@@H]1[C@@H](c2ccc(/C=C/c3ccccc3)cc2)[C@@H]2CN(Cc3ccncc3)CCCCN12	?	2.3	nt	99.3*	73.7	28.6	106.3*
CC(C)NC(=O)N1CCCCN2[C@H](CO)[C@@H](c3ccc(C#CC4CC4)cc3)[C@H]2C1	86.7	0.0	nt	nt	nt	nt	nt
OC[C@@H]1[C@@H](c2ccc(C#Cc3ccccc3)cc2)[C@@H]2CN(CC3CCOCC3)CCCCN12	?	-0.5	nt	105.1*	65.2	52.0*	105.3*
O=C(C1CC1)N1C[C@@H]2[C@H](c3ccccc31)[C@H](CO)N2Cc1ccccc1Cl	33.5	-1.3	nt	nt	nt	nt	nt
CC(C)c1ccc(OCC(=O)Nc2ccc(O)cc2C(=O)O)cc1	nt	nt	-0.5	nt	nt	nt	nt
O=C(CCNc1ccc2c(c1)oc1ccccc12)c1ccc([N+](=O)[O-])cc1	nt	nt	0.1	nt	nt	nt	nt
O=S(=O)(Cc1ccccc1)N1CCCCN2[C@H](C1)[C@@H](c1ccc(-c3ccc(F)cc3)cc1)[C@@H]2CO	86.3	-3.1	nt	nt	nt	nt	nt
C/C=C/c1ccc([C@H]2[C@H](CO)N(C(C)=O)[C@H]2CNC(=O)CC2CC2)cc1	66.4	-3.6	nt	nt	nt	nt	nt
Cc1cc(C)c2nc(-c3ccccn3)cc(C(=O)Nc3cccc(Cn4cccn4)c3)c2c1	nt	nt	0.2	nt	nt	nt	nt
O=C(Nc1ccc(F)cc1)N1CCCCN2[C@H](CO)[C@@H](c3ccc(C#Cc4ccccn4)cc3)[C@H]2C1	93.0	-0.3	nt	nt	nt	nt	nt
C[C@@H]1CN([C@H](C)CO)S(=O)(=O)c2ccc(C#Cc3ccccc3)cc2O[C@H]1CN(C)C(=O)CN(C)C	80.5	-2.7	9.1	nt	nt	nt	nt
COc1ccc(NC(=O)Nc2ccc3c(c2)C(=O)N([C@H](C)CO)C[C@H](C)[C@H](CN(C)C(=O)Nc2ccc(F)cc2)OCCCC[C@@H](C)O3)cc1	59.7	-3.3	nt	nt	nt	nt	nt
C[C@@H]1CN([C@@H](C)CO)S(=O)(=O)c2ccc(/C=C/c3ccccc3)cc2O[C@@H]1CN(C)C(=O)c1ccncc1	60.5	-4.4	-0.2	nt	nt	nt	nt
C[C@@H]1CCCCO[C@@H](CN(C)C(=O)NC2CCCCC2)[C@H](C)CN([C@H](C)CO)C(=O)c2cc(NC(=O)C3CCCCC3)ccc2O1	65.6	-0.2	nt	nt	nt	nt	nt
SMILES	T cruzi growth-1	KDM4C inh	IDH1 R132H inh	T cruzi growth-2	T cruzi growth-3	NIH3T3 tox	3T3 cytotox 2
O=C(CSc1nc2ccccc2o1)Nc1ccc(Br)cc1Cl	nt	nt	-0.1	nt	nt	nt	nt
C[C@@H]1CCCCO[C@H](CN(C)C(=O)Nc2ccc(C(F)(F)F)cc2)[C@H](C)CN([C@@H](C)CO)C(=O)c2cc(NS(=O)(=O)c3ccc(F)cc3)ccc2O1	79.1	-0.2	-0.8	nt	nt	nt	nt
Cc1ccc([N+](=O)[O-])cc1S(=O)(=O)NCCOc1ccccc1Cl	nt	nt	0.1	nt	nt	nt	nt
Cc1ccc(S(=O)(=O)Nc2ccc3c(c2)C(=O)N([C@H](C)CO)C[C@@H](C)[C@@H](CN(C)Cc2ccc(Cl)c(Cl)c2)O3)cc1	?	-0.6	0.3	95.0*	55.7	64.7*	105.5*
C[C@H]1CN([C@@H](C)CO)C(=O)c2cccc(NC(=O)Nc3ccc(C(F)(F)F)cc3)c2O[C@H]1CN(C)Cc1ccc(Cl)c(Cl)c1	?	-1.8	nt	98.3*	105.3*	12.5	103.4*
O=C(COc1ccccc1Cl)Nc1ccccc1NC(=O)c1ccco1	nt	nt	-0.2	nt	nt	nt	nt
CC(C)C#Cc1ccc2c(c1)O[C@H](CN(C)C(=O)Nc1ccccc1)[C@H](C)CN([C@H](C)CO)S2(=O)=O	nt	-1.0	nt	nt	nt	nt	nt
CCCC#Cc1ccc2c(c1)O[C@H](CN(C)S(=O)(=O)c1cccc(F)c1)[C@H](C)CN([C@H](C)CO)S2(=O)=O	121.6*	0.6	0.2	103.1*	108.3*	15.9	75.5*
C[C@@H]1O[C@H]2Oc3c(-c4ccc(O)cc4)oc4cc(O)c(c(O)c4c3=O)-c3cc(ccc3O)/C=C\C(=O)OC[C@H]3O[C@@H](O[C@H]([C@H]1O)[C@H]2O)[C@H](O)[C@@H](O)[C@@H]3O	nt	nt	0.1	nt	nt	nt	nt
COc1ccccc1Nc1nc(N)nc(CSc2nc3ccccc3s2)n1	nt	nt	0.4	nt	nt	nt	nt
N#C[C@H]1[C@@H](c2ccc(C#Cc3cccc(F)c3)cc2)[C@H](CO)N1C(=O)C1CC1	98.1*	-2.1	nt	99.5*	100.4*	39.3*	95.2*
COc1ccccc1-c1ccc2c(c1)O[C@@H](CN(C)S(=O)(=O)c1ccc(F)cc1)[C@H](C)CN([C@H](C)CO)S2(=O)=O	17.8	-0.6	-0.8	nt	nt	nt	nt
O=C(CCCCCC(=O)N/N=C/c1ccncc1Br)NO	nt	nt	-0.1	nt	nt	nt	nt
O=C(CNCCO)Nc1sc2c(c1C(=O)Nc1ccc(Br)cc1)CCC2	nt	nt	0.6	nt	nt	nt	nt
